We go through 7 compounds from ChEMBL document CHEMBL1629457 (J Med Chem, 2010).

By half-life is commonly meant the time in which the quantity being followed falls by half. High values mean slow decline, low ones rapid decline. By EC50 is commonly meant the midpoint of the concentration-response curve. Usually Ki stands for the equilibrium dissociation constant of an inhibitor or competing ligand from its target. A high value points to a looser hold on the target.

Bridge positions count the residues as written; N and C are the ends. Peptide text beside a SMILES is read from it. Where only a bound is given, the exact number is not on record here.

Data set [1] in a line: Half life in […] by LC/MS and RP-HPLC method. Format: ADME, cell-free, Serum. As to conditions: human. The essentials:
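Human plasma pre-warmed 30 min at 37 °C. Peptide (0.3 mM stock in 0.1 M phosphate, pH 7.2) added at 50 μL per 300 μL plasma, then incubated at 37 °C. Samples taken at 1, 2, 3, 4, 12, 24 and 48 h and quenched in ACN/NaCl/TFA extraction buffer. Analysed by RP-HPLC and LC-MS. Half-life from a one-phase decay fit, n = 3-6.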

The target in data set [2] is T1, Oxytocin receptor (Homo sapiens, UniProt P30559).
T1 sequence (P30559 whole entry): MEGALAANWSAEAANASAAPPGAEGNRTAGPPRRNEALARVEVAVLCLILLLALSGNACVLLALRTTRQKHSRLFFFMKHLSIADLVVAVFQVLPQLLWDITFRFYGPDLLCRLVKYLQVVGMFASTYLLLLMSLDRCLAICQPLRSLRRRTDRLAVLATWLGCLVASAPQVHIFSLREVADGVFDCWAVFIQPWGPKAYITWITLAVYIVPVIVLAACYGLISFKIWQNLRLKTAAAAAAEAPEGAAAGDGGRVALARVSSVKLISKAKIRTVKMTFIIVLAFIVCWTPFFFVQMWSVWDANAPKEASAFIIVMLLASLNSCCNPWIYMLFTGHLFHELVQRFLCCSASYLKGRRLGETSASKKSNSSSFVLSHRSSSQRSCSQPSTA
In words: Activity at oxytocin receptor expressed in COS1 cells assessed as IP-one generation by HTRF assay. Format: cell-based, COS-1. The essentials: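 Human OTR transiently transfected into COS-1 cells (Lipofectamine2000, DNA ratio 2); assayed 48 h post-transfection. Cells stimulated with increasing compound concentrations in HEPES buffer containing 50 mM LiCl, pH 7.4, 1 h at 37 °C, 5% CO2. Lysed with HTRF reagents (Eu cryptate anti-IP-one antibody, d2-IP-one), 1 h room temperature. Read 665/590 nm after 340 nm excitation. EC50; triplicates, n = 3-6.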
Background: Time-resolved FRET reads energy transfer from a long-lived donor to a nearby acceptor.

Data set [3] concerns the target T1, Oxytocin receptor. In words: Displacement of [3H]OT from oxytocin receptor expressed in COS1 cells. Format: cell-based, COS-1. In outline:
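Membranes from COS-1 cells transiently transfected with OTR, harvested 48 h post-transfection; 5 μg protein per well. Incubated with 2 nM [3H]OT and competitor (10 pM to 10 μM) on scintillation proximity beads in buffer with 0.1% BSA. Shaken 1 h at room temperature, then scintillation counted.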
A general note: Loss of bound radioactivity is the signal in a displacement assay; it reports binding, not function.

As to `CC[C@H](C)[C@@H]1NC(=O)[C@H](Cc2ccc(O)cc2)NC(=O)[C@@H](N)CSSC[C@@H](C(=O)N2CCC[C@H]2C(=O)N[C@@H](CC(C)C)C(=O)NCC(N)=O)NC(=O)[C@H](CC(N)=O)NC(=O)[C@H](CCC(N)=O)NC1=O` [OXYTOCIN], the half-life in data set [1] is 11.6 h.

In turn, `CC[C@H](C)[C@@H]1NC(=O)[C@H](Cc2ccc(O)cc2)NC(=O)[C@@H](N)C[Te][Te]C[C@@H](C(=O)N2CCC[C@H]2C(=O)N[C@@H](CC(C)C)NCC(N)=O)NC(=O)[C@H](CC(N)=O)NC(=O)[C@H](CCC(N)=O)NC1=O` gave a half-life in data set [1] of 24.2 h. The EC50 at Oxytocin receptor [2] worked out at 27.3 nM. The compound further registered a Ki on Oxytocin receptor [3] of 7.6 nM.

As to `CC[C@H](C)[C@@H]1NC(=O)[C@H](Cc2ccc(O)cc2)NC(=O)[C@@H]2CSSC[C@H](NC(=O)[C@H](CC(N)=O)NC(=O)[C@H](CCC(N)=O)NC1=O)C(=O)N1CCC[C@H]1C(=O)N[C@@H](CC(C)C)C(=O)NCC(=O)N2`, the half-life in data set [1] was > 48 h. The EC50 on Oxytocin receptor [2] is > 100000 nM. The same compound displayed a Ki on Oxytocin receptor [3] of 1400 nM.

The compound `NC(=O)CC[C@@H]1NC(=O)[C@H](Cc2ccccc2)NC(=O)[C@H](Cc2ccc(O)cc2)NC(=O)[C@@H](N)CSSC[C@@H](C(=O)N2CCC[C@H]2C(=O)N[C@@H](CCCN=C(N)N)C(=O)NCC(N)=O)NC(=O)[C@H](CC(N)=O)NC1=O` [VASOPRESSIN] showed a half-life in data set [1] of 1.7 h.

`CC[C@H](C)[C@@H]1NC(=O)[C@H](Cc2ccc(O)cc2)NC(=O)[C@@H]2CSSC[C@H](NC(=O)[C@H](CC(N)=O)NC(=O)[C@H](CCC(N)=O)NC1=O)C(=O)N1CCC[C@H]1C(=O)N[C@@H](CC(C)C)C(=O)NCC(=O)N[C@@H](C)C(=O)NCC(=O)N[C@@H](C)C(=O)NCC(=O)N[C@@H](C)C(=O)NCC(=O)N2` (cyclo(AGAGAGCYIQNCPLG); disulfide 7-12): the half-life in data set [1] is > 48 h. On Oxytocin receptor [2], the EC50 was > 100000 nM. Further, the Ki at Oxytocin receptor [3] was > 100000 nM.

As to `CC[C@H](C)[C@@H]1NC(=O)[C@H](Cc2ccc(O)cc2)NC(=O)[C@@H](N)CS[Se]C[C@@H](C(=O)N2CCC[C@H]2C(=O)N[C@@H](CC(C)C)NCC(N)=O)NC(=O)[C@H](CC(N)=O)NC(=O)[C@H](CCC(N)=O)NC1=O`, the EC50 on Oxytocin receptor [2] came to 154 nM. Also, the Ki at Oxytocin receptor [3] stood at 0.72 nM.

`CC[C@@H](C)[C@H]1NC(=O)[C@@H](CCC(N)=O)NC(=O)[C@@H](CC(N)=O)NC(=O)[C@H](NC(=O)[C@H]2CCCN2C(=O)[C@@H](CC(C)C)NC(=O)CN)CSSC[C@H](C(=O)O)NC(=O)[C@@H](Cc2ccc(O)cc2)NC1=O` gave a half-life in data set [1] of 5.5 h. Moreover, the EC50 on Oxytocin receptor [2] is > 100000 nM. In addition, at Oxytocin receptor [3], the Ki was > 100000 nM.
